The source made the active and inactive calls. No cut-off for these calls is given here.
Assays:
[1] = molecular target: Kelch-like ECH-associated protein 1 (Homo sapiens) (UniProt Q14145); experiment: Binding affinity to Keap1 in human HaCaT cells assessed as induction of NRF2/ARE activation-mediated HO1 expression at 10 uM after 6 to 24 hrs by Western blot analysis; assay type: cell-based
How it was run: (§1)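 HaCaT cells were grown in RPMI with 10% FBS and Pen/Strep and treated with agent from DMSO stock (1/1000 dilution), across concentrations for 24 h or over a time course. Cells were lysed in RIPA buffer and protein was measured by BCA. Equal amounts were separated by SDS-PAGE, blotted to PVDF, blocked in 5% milk/PBST, probed overnight at 4°C with HO-1 or NRF2 antibody, and detected by ECL. Actin served as loading control.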

[2] = molecular target: Kelch-like ECH-associated protein 1 (Homo sapiens) (UniProt Q14145); experiment: Binding affinity to Keap1 in human HaCaT cells at 10 nmol by immunoprecipitation assay; assay type: cell-based
How it was run: (§2)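 Lysate (800 µg) from confluent HaCaT cells in RIPA buffer was mixed with biotin or biotinylated agent (10 nmole each). Pull-down was done with streptavidin-agarose beads overnight at 4°C. Beads were washed in ice-cold PBS, and bound KEAP1 and NRF2 were detected by Western blot.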

[3] = molecular target: T1, Nuclear factor erythroid 2-related factor 2 (Homo sapiens) (UniProt Q16236); experiment: Binding affinity to NRF2 in human HaCaT cells at 10 nmol by immunoprecipitation assay; assay type: cell-based; how it was run: as §2
T1 sequence (whole entry): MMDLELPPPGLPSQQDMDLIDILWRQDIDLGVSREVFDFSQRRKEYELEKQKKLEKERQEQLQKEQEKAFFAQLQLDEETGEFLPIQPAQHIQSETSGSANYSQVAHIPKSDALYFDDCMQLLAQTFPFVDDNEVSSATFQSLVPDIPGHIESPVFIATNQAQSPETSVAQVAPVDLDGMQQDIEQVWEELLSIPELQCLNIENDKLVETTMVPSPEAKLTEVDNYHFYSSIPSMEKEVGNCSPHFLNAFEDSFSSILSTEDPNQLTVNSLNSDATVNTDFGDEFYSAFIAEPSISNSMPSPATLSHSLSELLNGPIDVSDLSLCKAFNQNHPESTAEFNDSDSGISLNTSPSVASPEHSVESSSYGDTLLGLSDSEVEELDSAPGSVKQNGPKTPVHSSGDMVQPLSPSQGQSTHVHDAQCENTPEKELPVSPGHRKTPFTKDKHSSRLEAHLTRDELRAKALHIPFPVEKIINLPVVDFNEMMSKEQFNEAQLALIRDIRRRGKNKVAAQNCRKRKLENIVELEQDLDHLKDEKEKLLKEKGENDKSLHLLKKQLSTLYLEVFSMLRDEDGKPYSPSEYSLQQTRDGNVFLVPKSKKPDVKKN

[4] = molecular target: Kelch-like ECH-associated protein 1 (Homo sapiens) (UniProt Q14145); experiment: Binding affinity to Keap1 in human HaCaT cells assessed as induction of NRF2/ARE activation-mediated HO1 mRNA expression at 10 uM RT-PCR method; assay type: cell-based; conditions: TDE = time-dependent effect
How it was run: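 HaCaT cells were treated at 10 µM (DMSO, 1/1000) for 4, 8 and 12 h. Total RNA was analysed by SYBR real-time RT-PCR with HO-1-specific primers. Cycling was 95 °C for 5 min; 40 cycles of 95 °C 10 s, 59 °C 10 s, 72 °C 20 s; then 95 °C 10 s.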

HaCaT [5] = experiment: Cytotoxicity against human HaCaT cells assessed as reduction in cell viability at 10 uM after 24 hrs by MTT method; assay type: cell-based
How it was run: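 HaCaT cells were seeded at 30,000 per well and exposed to agent at 10 µM for 24 h. After a PBS wash, cells were incubated with MTT (5 mg/ml) for 4 h, lysed in DMSO, and absorbance was read at 560 nm.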

Mus musculus [6] = experiment: Upregulation of GCLC expression in skin lysates of mouse at 10 umole applied topically up to 24 hrs by Western blot analysis; assay type: functional, organism-based; conditions: Zone of skin, Lysate
Mus musculus [7] = experiment: Upregulation of HO-1 expression in skin lysates of mouse at 10 umole applied topically up to 24 hrs by Western blot analysis; assay type: functional, organism-based; conditions: Zone of skin, Lysate
Mus musculus [8] = experiment: Upregulation of NRF2 expression in skin lysates of mouse at 10 umole applied topically up to 24 hrs by Western blot analysis; assay type: functional, organism-based; conditions: Zone of skin, Lysate
Mus musculus [9] = experiment: Anti-carcinogenic effect in hairless mouse assessed as inhibition of DMBA/TPA-induced papilloma growth at 10 umol administered topically 3 times per week up to 10 weeks with TPA starting from 1 week post DMBA treatment by hematoxylin/eosin staining based phase-contrast microscopic method; assay type: functional, organism-based
How it was run: (§3)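 Male hairless mice (6 weeks old at purchase, acclimated one week) received a single topical dose of DMBA (2 µmole) or acetone vehicle in week 1. From week 2, the back was treated with TPA (10 nmole) alone or with test agent (10 µmole), three times per week. Papillomas were counted manually at the end of each week. At sacrifice, skin was formalin-fixed, paraffin-embedded and H/E-stained for phase-contrast imaging.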

[10] = molecular target: Kelch-like ECH-associated protein 1 (Mus musculus) (UniProt Q9Z2X8); experiment: Binding affinity to Keap1 in NRF2+/+ MEF assessed as induction of NRF2/ARE activation-mediated HO1 expression at 10 uM up to 8 hrs by RT-PCR method; assay type: cell-based
Mus musculus [11] = experiment: Anti-carcinogenic effect in hairless mouse assessed as inhibition of number of DMBA/TPA-induced papilloma formation at 10 umol administered topically 3 times per week up to 10 weeks with TPA starting from 1 week post DMBA treatment; assay type: functional, organism-based; how it was run: as §3
[12] = molecular target: Kelch-like ECH-associated protein 1 (Homo sapiens) (UniProt Q14145); experiment: Binding affinity to Keap1 in human HaCaT cells assessed as activation of NRF2 by measuring nuclear translocation of NRF2 at 10 uM after 6 to 12 hrs by immunofluorescence assay; assay type: cell-based
How it was run: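 Confluent HaCaT cells on glass were exposed to agent for 6 h and 12 h, blocked with 1% BSA for 30 min, and fixed with paraformaldehyde. They were incubated overnight at 4°C with NRF2 antibody, then with FITC-conjugated secondary antibody, and imaged by confocal microscopy.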

[13] = molecular target: Kelch-like ECH-associated protein 1 (Homo sapiens) (UniProt Q14145); experiment: Binding affinity to Keap1 in human HaCaT cells assessed as induction of NRF2/ARE activation-mediated HO1 expression at 10 uM by Western blot analysis; assay type: cell-based; conditions: TDE = time-dependent effect; how it was run: as §1
HaCaT [14] = experiment: Induction of apoptosis in human HaCaT cells assessed as increase in cleaved caspase-3 protein expression at 10 uM after 6 to 24 hrs by Western blot analysis; assay type: cell-based
How it was run: (§4)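 HaCaT cells were exposed to agent or etoposide for various times. RIPA lysates were analysed by SDS-PAGE and Western blot with cleaved caspase-3 and cleaved PARP antibodies, with ECL detection and actin as loading control.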

[15] = molecular target: Kelch-like ECH-associated protein 1 (Mus musculus) (UniProt Q9Z2X8); experiment: Binding affinity to Keap1 in NRF2+/+ MEF assessed as induction of NRF2/ARE activation-mediated HO1 expression at 10 uM after 24 hrs by Western blot analysis; assay type: cell-based
Mus musculus [16] = experiment: Anti-carcinogenic effect in hairless mouse assessed as inhibition of incidence of DMBA/TPA-induced papilloma formation at 10 umol administered topically 3 times per week up to 10 weeks with TPA starting from 1 week post DMBA treatment; assay type: functional, organism-based; how it was run: as §3
Mus musculus [17] = experiment: Downregulation of 4-HNE expression in skin lysates of DMBA/TPA-induced mouse skin carcinogenesis model at 10 umol administered topically 3 times per week up to 10 weeks with TPA starting from 1 week post DMBA treatment by immunofluorescence microscopic method; assay type: functional, organism-based; conditions: Zone of skin, Lysate
How it was run: (§5)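 Skin came from the two-stage DMBA/TPA model in hairless mice: DMBA 2 µmole once topically, then TPA 10 nmole ± agent 10 µmole three times weekly. At sacrifice, skin was formalin-fixed and paraffin-embedded. Sections were incubated overnight at 4°C with 8-OH-G or 4-HNE primary antibody, then probed with FITC-conjugated secondary antibody for fluorescence imaging.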

[18] = molecular target: Kelch-like ECH-associated protein 1 (Homo sapiens) (UniProt Q14145); experiment: Binding affinity to Keap1 in human HaCaT cells assessed as induction of NRF2/ARE activation-mediated HO1 expression at 1 to 10 uM after 24 hrs by Western blot analysis; assay type: cell-based; how it was run: as §1
HaCaT [19] = experiment: Cytotoxicity against human HaCaT cells assessed as reduction in cell viability by measuring morphological changes at 10 uM after 24 hrs by phase contrast microscopic method; assay type: cell-based
How it was run: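 HaCaT cells were exposed to agent or etoposide, and gross cell morphology was examined by phase-contrast microscopy.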

[20] = molecular target: Kelch-like ECH-associated protein 1 (Mus musculus) (UniProt Q9Z2X8); experiment: Binding affinity to Keap1 in NRF2-/- MEF assessed as induction of NRF2/ARE activation-mediated HO1 expression at 10 uM up to 8 hrs by RT-PCR method; assay type: cell-based
Mus musculus [21] = experiment: Downregulation of 8-OH-G expression in skin lysates of DMBA/TPA-induced mouse skin carcinogenesis model at 10 umol administered topically 3 times per week up to 10 weeks with TPA starting from 1 week post DMBA treatment by immunofluorescence microscopic method; assay type: functional, organism-based; conditions: Zone of skin, Lysate; how it was run: as §5
[22] = molecular target: Kelch-like ECH-associated protein 1 (Mus musculus) (UniProt Q9Z2X8); experiment: Binding affinity to Keap1 in NRF2-/- MEF assessed as induction of HO1 expression at 10 uM after 24 hrs by Western blot analysis; assay type: cell-based
HaCaT [23] = experiment: Induction of apoptosis in human HaCaT cells assessed as increase in cleaved PARP protein expression at 10 uM after 6 to 24 hrs by Western blot analysis; assay type: cell-based; how it was run: as §4
HaCaT [24] = experiment: Cell cycle arrest in human HaCaT cells assessed as accumulation at G1/S phase at 10 uM after 24 hrs by propidium iodide staining based flow cytometry
How it was run: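 HaCaT cells were exposed to agent for 24 h, with etoposide as positive control. Cells (1x10⁶ per group) were fixed in PBS/70% EtOH (3:7), washed, stained with propidium iodide (20 µg/ml), and G1/S distribution was measured by flow cytometry.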

Kelch-like ECH-associated protein 1 (Homo sapiens), sequence (Q14145 whole entry): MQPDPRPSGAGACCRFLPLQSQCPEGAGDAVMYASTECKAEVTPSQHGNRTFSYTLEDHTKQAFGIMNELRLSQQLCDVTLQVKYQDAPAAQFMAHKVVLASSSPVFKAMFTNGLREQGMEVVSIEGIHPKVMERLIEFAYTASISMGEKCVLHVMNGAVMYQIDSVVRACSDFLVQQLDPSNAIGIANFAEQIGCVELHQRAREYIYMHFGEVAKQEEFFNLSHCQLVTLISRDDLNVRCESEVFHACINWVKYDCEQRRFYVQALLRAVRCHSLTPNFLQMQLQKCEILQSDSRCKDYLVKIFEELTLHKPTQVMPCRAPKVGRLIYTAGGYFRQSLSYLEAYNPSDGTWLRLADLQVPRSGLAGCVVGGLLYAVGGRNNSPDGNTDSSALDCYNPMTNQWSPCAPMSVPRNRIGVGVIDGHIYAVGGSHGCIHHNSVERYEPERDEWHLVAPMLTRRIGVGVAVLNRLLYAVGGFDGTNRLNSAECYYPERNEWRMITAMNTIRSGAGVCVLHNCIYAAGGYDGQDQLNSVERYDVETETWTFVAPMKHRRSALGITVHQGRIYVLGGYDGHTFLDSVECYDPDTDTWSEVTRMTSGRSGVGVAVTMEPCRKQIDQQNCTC
Kelch-like ECH-associated protein 1 (Mus musculus), sequence (Q9Z2X8 whole entry): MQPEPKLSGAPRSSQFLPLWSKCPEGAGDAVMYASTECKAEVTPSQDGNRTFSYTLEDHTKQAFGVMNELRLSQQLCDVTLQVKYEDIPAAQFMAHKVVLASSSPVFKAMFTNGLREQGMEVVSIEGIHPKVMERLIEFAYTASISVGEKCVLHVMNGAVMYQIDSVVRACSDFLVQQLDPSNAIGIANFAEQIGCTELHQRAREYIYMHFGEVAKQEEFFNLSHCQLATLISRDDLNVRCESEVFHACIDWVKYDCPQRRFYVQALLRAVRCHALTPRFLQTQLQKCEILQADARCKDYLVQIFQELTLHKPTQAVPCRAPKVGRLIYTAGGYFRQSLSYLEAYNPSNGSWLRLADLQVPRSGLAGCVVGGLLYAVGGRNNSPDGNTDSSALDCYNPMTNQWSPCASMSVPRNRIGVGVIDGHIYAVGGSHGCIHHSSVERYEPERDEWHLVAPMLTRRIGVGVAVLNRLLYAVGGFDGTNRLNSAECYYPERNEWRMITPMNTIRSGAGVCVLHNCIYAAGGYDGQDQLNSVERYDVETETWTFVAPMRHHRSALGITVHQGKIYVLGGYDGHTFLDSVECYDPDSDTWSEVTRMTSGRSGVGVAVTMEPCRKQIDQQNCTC

Q: For CCC/C=C1/C(=O)O[C@@H](C)[C@H]1O, which Activity [1] is on record?
A: inactive

Q: Which Activity [1] does the source give for CCCCCCCCCCCCC/C=C1/C(=O)O[C@@H](C)[C@H]1OC(=O)CC(C)C here?
A: inactive

Q: Which Activity [1] does the source give for CCCCCCCCCCCCC/C=C1\C(=O)O[C@@H](C)[C@H]1O here?
A: Active

Q: Which Activity [1] does the source give for CCCCCCCCCCCCC/C=C1/C(=O)O[C@@H](C)[C@@H]1O here?
A: Active

Q: Which results are given for C[C@@H]1OC(=O)/C(=C/CCCCCCCCCCCCNC(=O)CCCC[C@@H]2SC[C@@H]3NC(=O)N[C@@H]32)[C@@H]1O?
A: Activity [2]: Active; Activity [3]: inactive

Q: With CCCCCCCCCCC/C=C1/C(=O)O[C@@H](C)[C@H]1O as the molecule, how does the Activity [1] read?
A: Active

Q: What about the Activity [4] of the same molecule?
A: Tde

Q: What about the Activity (HaCaT [5]) of the same molecule?
A: Non-Toxic

Q: What does the source list for CCCCCCCCCC/C=C1/C(=O)O[C@@H](C)[C@H]1O?
A: Activity [1]: Active; Activity [4]: Tde; Activity (HaCaT [5]): Non-Toxic

Q: How did the Activity [1] turn out when CCCCC/C=C1/C(=O)O[C@@H](C)[C@H]1O was run?
A: inactive

Q: With CCCCCCCCCCCC/C=C1/C(=O)O[C@@H](C)[C@H]1O as the molecule, how does the Activity (Mus musculus [6]) read?
A: Active

Q: What about the Activity (Mus musculus [7]) of the same molecule?
A: Active

Q: What about the Activity (Mus musculus [8]) of the same molecule?
A: Active

Q: And the Activity [1]?
A: Active

Q: What about the Activity [4] of the same molecule?
A: Tde

Q: And the Activity (HaCaT [5])?
A: Non-Toxic

Q: CCCCCCCCCCCCCC[C@@H]1C[C@H](O)OC1=O was tested. Which Activity [1] did it give?
A: inactive

Q: Which inhibition (Mus musculus [9]) does the source give for CCCCCCCCCCCCC/C=C1/C(=O)O[C@@H](C)[C@H]1O here?
A: Active

Q: What about the Activity [10] of the same molecule?
A: Active

Q: And the inhibition (Mus musculus [11])?
A: Active

Q: What about the Activity [12] of the same molecule?
A: Active

Q: What about the Activity (Mus musculus [6]) of the same molecule?
A: Active

Q: And the Activity [13]?
A: Tde

Q: What about the Activity (HaCaT [14]) of the same molecule?
A: Non-Toxic

Q: What about the Activity [15] of the same molecule?
A: Active

Q: And the Activity (Mus musculus [7])?
A: Active

Q: And the inhibition (Mus musculus [16])?
A: Active

Q: What about the Activity (Mus musculus [17]) of the same molecule?
A: Active

Q: What about the Activity [18] of the same molecule?
A: Active

Q: What about the Activity (HaCaT [19]) of the same molecule?
A: Non-Toxic

Q: And the Activity (Mus musculus [8])?
A: Active

Q: And the Activity [20]?
A: inactive

Q: And the Activity (Mus musculus [21])?
A: Active

Q: And the Activity [22]?
A: inactive

Q: What about the Activity (HaCaT [5]) of the same molecule?
A: Non-Toxic

Q: And the Activity (HaCaT [23])?
A: Non-Toxic

Q: What about the Activity (HaCaT [24]) of the same molecule?
A: Non-Toxic

Q: Which Activity [1] does the source give for CCCCCCCCCCCCC/C=C1\C[C@H](C)OC1=O here?
A: inactive

Q: CCCCCCCCCCCCCC[C@H]1C(=O)O[C@@H](O)[C@H]1O was tested. Which Activity [1] did it give?
A: inactive

Q: CCCCCCCCC/C=C1/C(=O)O[C@@H](C)[C@H]1O was tested. Which Activity [1] did it give?
A: Active

Q: And the Activity [4]?
A: Tde

Q: And the Activity (HaCaT [5])?
A: Non-Toxic
